In one series the test system is MCF7. Kind of series: Cytotoxicity against human MCF7 after 72 hrs by MTT assay. The format is functional, cell-based. Conditions: MCF7, 72 h. An outline of the steps: (§1)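 Cells seeded at 1×10^3 per well in medium, preincubated 24 h at 37 °C in 5% CO2, then test drug added in medium to quadruplicate wells for 72 h. MTT ([…] in complete medium) added for 4 h; formazan dissolved in DMSO buffered with glycine-NaCl (pH 10.5); absorbance at 570 nm. IC50 taken as concentration giving 50% loss of viability; means of three experiments.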

Series [1] deals with Bel-7402. Kind of series: Cytotoxicity against human Bel7402 after 72 hrs by MTT assay. The format is functional, cell-based. Conditions: Bel-7402, 72 h. An outline of the steps:
as §1
For orientation: Formazan colour is commonly taken as a measure of viable cells.

The nature of series [2]: Cytotoxicity against human L02 cells at 1.4 umol/L after 72 hrs by MTT assay. The format is cell-based. As to conditions: l02, 72 h, 1.4 µM. An outline of the steps:
(§2)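 BEL-7402 (liver cancer) and L-02 (liver normal) cells seeded at 1×10^3 per well, preincubated 24 h at 37 °C, 5% CO2, exposed to 1.4 μmol/L compound in quadruplicate wells for 72 h. Viability by MTT (4 h), formazan dissolved in glycine-NaCl-buffered DMSO, read at 570 nm. One-way ANOVA with LSD multiple comparisons, P < 0.05.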

The subject of series [3] is Bel-7402. The experiment in a line: Cytotoxicity against human Bel7402 cells at 1.4 umol/L after 72 hrs by MTT assay. It counts as functional, cell-based. An outline of the steps: as §2
A short description of series [4]: Induction of NO release in PBS at pH 7.4 by Griess assay. The format is physicochemical. Conditions: buffer. An outline of the steps: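 Compound at 2 mM in 0.1 M phosphate buffer pH 7.4, no L-cysteine, incubated 1.5 h at 37 °C without air, then 10 min air at 25 °C. Nitrite measured by Griess reagent (sulfanilamide/N-naphthylethylenediamine), absorbance at 540 nm against a 0–100 µM sodium nitrite curve; expressed as % of 1 mol NO/mol theoretical release, n = 3.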
On the technique in general: The Griess reaction detects nitrite, a stable product of nitric oxide.

The nature of series [5]: Induction of NO release in phosphate buffer containing L-cysteine at pH 7.4 by Griess assay. The format is physicochemical. An outline of the steps:
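Compound at 0.2 mM in 0.1 M phosphate buffer pH 7.4 mixed 1:1 with fresh 3.6 mM L-cysteine in the same buffer; incubated 1.5 h at 37 °C without air, then exposed to air 10 min at 25 °C. Griess reagent added, absorbance at 540 nm after 10 min; nitrite from sodium nitrite standard curve (0–100 µM); % of 1 mol NO/mol theoretical, n = 3.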

In series [6] the test system is Bel-7402. The experiment in a line: Induction of NO release in human Bel7402 cells assessed as decrease in absorbance at 100 umol/L after 30 mins by spectrophotometry. It counts as functional, cell-based. An outline of the steps: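 BEL-7402 cells grown in 24-well plates at 37 °C, 5% CO2 to at least 70% confluency; medium replaced with medium containing 100 µmol/L compound. After 0 and 30 min at 37 °C, the drug-containing medium was removed and its absorbance measured by UV–vis spectrophotometry.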

Calls of active or inactive are those of the source. The rule behind the calls is not given here.

What is called IC50 is the point on the concentration scale where inhibition reaches its midpoint. Low readings indicate greater potency, high ones weaker potency. With `O=c1[nH]cc(F)c(=O)[nH]1` [FLUOROURACIL], the IC50 in the series on MCF7 is 4.7 µM; in the series on Bel-7402 [1], 4.3 µM.
On to `O=Cc1ccc(OCCO[N+](=O)[O-])cc1`, for which, in series [2], the Activity result is “Toxic”.
For the compound `Cc1ccc(-c2c3nc(c(-c4ccc(C)cc4)c4ccc([nH]4)c(-c4ccc(OCCCO[N+](=O)[O-])cc4)c4nc(c(-c5ccc(C)cc5)c5ccc2[nH]5)C=C4)C=C3)cc1`, in the series on Bel-7402 [3], the result was Active. The IC50 was 46 µM with MCF7 and 1.4 µM in the series on Bel-7402 [1]. The Activity in series [4] is 1.1%; in series [5], 6.25%.
In the case of `O=[N+]([O-])OCCCOc1ccc(-c2c3nc(c(-c4ccccc4)c4ccc([nH]4)c(-c4ccccc4)c4nc(c(-c5ccccc5)c5ccc2[nH]5)C=C4)C=C3)cc1`, in the series with Bel-7402 [3], the result was Active. Further, the IC50 with MCF7 turned out to be 30 µM; in the series with Bel-7402 [1] it was 3 µM. For the same compound, the Activity in series [4] stood at 0.47%; in series [5], 3.95%.
Regarding `O=[N+]([O-])OCCOc1ccc(-c2c3nc(c(-c4ccccc4)c4ccc([nH]4)c(-c4ccccc4)c4nc(c(-c5ccccc5)c5ccc2[nH]5)C=C4)C=C3)cc1`, the outcome with Bel-7402 [3] and in the series on Bel-7402 [6] was Active. The IC50 turned out to be 8.7 µM with MCF7 and 0.8 µM in the series on Bel-7402 [1]. Also, the Activity stood at 0.43% in series [4] and 5.67% in series [5].
Take `Cc1ccc(-c2c3nc(c(-c4ccc(C)cc4)c4ccc([nH]4)c(-c4ccc(OCCO[N+](=O)[O-])cc4)c4nc(c(-c5ccc(C)cc5)c5ccc2[nH]5)C=C4)C=C3)cc1`: in the series with Bel-7402 [3], the outcome was Active. Also, the IC50 with MCF7 is 55 µM; in the series on Bel-7402 [1] it was 1.8 µM. Also, the Activity worked out at 0.55% in series [4] and 3.12% in series [5].
As to `C1=Cc2nc1c(-c1ccccc1)c1nc(c(-c3ccccc3)c3ccc([nH]3)c(-c3ccccc3)c3ccc([nH]3)c2-c2ccccc2)C=C1` [TETRAPHENYLPORPHYRIN], the figures for the IC50 in the series on MCF7 and in the series with Bel-7402 [1] were 245 µM and 350 µM, respectively.
For `O=Cc1ccc(OCCCO[N+](=O)[O-])cc1`, in series [2], the Activity entry is given as “Toxic”.
